Activity calls are given as the source filed them. The calls are words filed in the database; no cut-off is given here.
Key:
[1] = target: T1, Proteinase-activated receptor 1 (Homo sapiens) (UniProt P25116); assay: Antagonist activity at PAR1 expressed in CHO cells assessed as inhibition of SFLLR-NH2-induced calcium release at 10 uM by FLIPR assay; assay type: functional, cell-based
T1 sequence (whole entry): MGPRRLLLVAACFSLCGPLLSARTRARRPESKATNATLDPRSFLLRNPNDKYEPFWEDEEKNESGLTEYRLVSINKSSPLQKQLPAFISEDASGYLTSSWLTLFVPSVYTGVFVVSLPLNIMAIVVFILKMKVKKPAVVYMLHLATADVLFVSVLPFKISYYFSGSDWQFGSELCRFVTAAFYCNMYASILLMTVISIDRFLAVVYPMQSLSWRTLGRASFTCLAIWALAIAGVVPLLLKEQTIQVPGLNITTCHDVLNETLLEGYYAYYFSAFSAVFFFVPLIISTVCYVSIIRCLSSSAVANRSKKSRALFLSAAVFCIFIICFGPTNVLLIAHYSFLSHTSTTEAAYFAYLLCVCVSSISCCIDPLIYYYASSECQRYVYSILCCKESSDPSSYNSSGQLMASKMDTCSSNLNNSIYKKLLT
How it was run: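 Calcium release triggered by 1 µM SFLLR-NH₂; test compound at 10 µM, read as % inhibition of the agonist response. Values are mean SEM of at least two independent determinations, each run in triplicate.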

[2] = Antiaggregatory activity in human platelets assessed as inhibition of SFLLR-induced aggregation; assay type: functional, Platelet
[3] = target: T2, Proteinase-activated receptor 1 (Homo sapiens, UniProt P25116); assay: (§1) Antagonist activity at PAR1 expressed in CHO cells assessed as inhibition of SFLLR-NH2-induced calcium release by FLIPR assay; assay type: functional, cell-based; settings: read-out: pA2 (converted)
T2 sequence (P25116 whole entry): T1 sequence (whole entry)
How it was run: (§2)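 Concentration-response study in the same calcium-release screen, with release induced by 1 µM SFLLR-NH₂. Used to separate partial from fully competitive antagonists; pA₂ was derived for full antagonists only.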

[4] = test system: Rattus norvegicus; assay: Antithrombotic activity in rat assessed as increase in occlusion time of arteriovenous shunt at 1.25 mg/kg, iv; assay type: functional
How it was run: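 Arteriovenous extracorporeal shunt in anesthetized rats, compound dosed at 1.25 mg/kg. Read-out is % increase of occlusion time.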

[5] = target: T1, Proteinase-activated receptor 1 (Homo sapiens); assay: as §1; assay type: functional, cell-based; how it was run: as §2

SMILES | inhibition [1] [%] | further results
O=C(/C=C/c1c(F)cccc1F)c1ccc(NC2CCCCC2)nc1 | 41 | –
Cc1cccc(-c2ccc(C(=O)/C=C/c3ccccc3Cl)cn2)c1C | 32 | –
O=C(/C=C/c1c(F)cccc1F)N1CCC(NCc2ccc(F)cc2)CC1 | 0 | –
N#Cc1ccccc1/C=C/c1c(N2CCN(Cc3ccsc3)CC2)c(=O)c1=O | 97 | pKb [2]: 4; Kb [3]: 389 nM
N#Cc1ccccc1/C=C/c1c(N2CCN(CC3CCCCC3)CC2)c(=O)c1=O | 84 | pKb [2]: 4; Kb [3]: 427 nM
O=c1c(/C=C/c2ccccc2Cl)c(N2CCN(CC3CCCCC3)CC2)c1=O | 41 | –
N#Cc1ccccc1/C=C/C(=O)N1CCC(N(Cc2ccc(F)cc2)Cc2ccccn2)C(F)C1 (stereo not drawn) | 33 | –
N#Cc1ccccc1/C=C/C(=O)c1ccc(N2CC=CC2)cn1 | 52 | –
O=C(/C=C/c1ccccc1Cl)N1CCN(Cc2ccc(F)cc2)CC1 | 93 | pKb [2]: 5.52; Activity [4]: 28%; Kb [3]: 380 nM
O=c1c(/C=C/c2ccccc2Cl)c(N2CCN(Cc3ccccc3)CC2)c1=O | 85 | pA2 [5]: Active
O=C(/C=C/c1ccccc1Cl)c1ccc(NC2CCCCC2)nc1 | 97 | pA2 [5]: Active
N#Cc1ccccc1/C=C\C(=O)N1CCC(NCc2ccc(F)cc2)C(F)C1 (stereo not drawn) | 40 | –
O=c1c(/C=C/c2ccccc2Cl)c(N2CCN(Cc3ccc(F)cc3)CC2)c1=O | 23 | –
O=C(c1cc2ccccc2o1)N1CCN(Cc2ccccc2)CC1 | 1 | –
O=C(C1=Cc2ccccc2OC1)N1CCN(Cc2ccc(F)cc2)CC1 | 16 | –
O=C(/C=C/c1ccccc1Cl)c1ccc(N2CC=CC2)cn1 | 13 | –
N#Cc1ccccc1/C=C/C(=O)c1ccc(NC2CCCCC2)nc1 | 53 | –
O=C(c1cc2c(F)cccc2s1)N1CCN(Cc2ccccc2)CC1 | 4 | –

Second part, led by results:

inhibition [1] [%] | SMILES | further results
25 | O=C(/C=C\c1c(F)cccc1F)N1CCC(NCc2ccc(F)cc2)C(F)C1 (stereo not drawn) | –
23 | O=C(/C=C\c1ccccc1Cl)N1CCC(N(Cc2ccc(F)cc2)Cc2ccccn2)C(F)C1 (stereo not drawn) | –
11 | O=C(/C=C/c1ccccc1Cl)c1ccc(NC2CCCC2)nc1 | –
85 | O=C(/C=C\c1ccccc1Cl)N1CCC(Nc2ccc(F)cc2)C(F)C1 (stereo not drawn) | pKb [2]: 4; Kb [3]: 389 nM
74 | Cc1cccc(-c2ccc(C(=O)/C=C/c3c(F)cccc3F)cn2)c1C | –
2 | O=C(c1cc2ccccc2[nH]1)N1CCN(Cc2ccccc2)CC1 | –
84 | N#Cc1ccccc1/C=C/C(=O)c1ccc(NC2CCCC2)nc1 | pKb [2]: 5.05; Activity [4]: 28%; Kb [3]: 933 nM
11 | Cn1c(C(=O)N2CCN(Cc3ccccc3)CC2)cc2ccccc21 | –
40 | Cc1cccc(-c2ccc(C(=O)/C=C/c3c(F)cccc3F)nc2)c1C | –
68 | N#Cc1ccccc1/C=C\C(=O)N1CCC(N(Cc2ccc(F)cc2)Cc2ccccn2)C(F)C1 (stereo not drawn) | pKb [2]: 5.68; Activity [4]: 53%; Kb [3]: 589 nM
20 | O=C(/C=C/c1c(F)cccc1F)c1ccc(N2CCCC2)nc1 | –
60 | O=C(/C=C/c1c(F)cccc1F)c1ccc(N2CC=CC2)cn1 | –
27 | O=c1c(/C=C/c2ccccc2Cl)c(N2CCN(Cc3ccsc3)CC2)c1=O | –

From ChEMBL document CHEMBL1154931, “Exploration of a new series of PAR1 antagonists” (Bioorg Med Chem Lett, 2010)
